# According to the M2OR odorant receptor database:
# Key:
# Settings in all cases: stereoisomer not certain
# UniProt Q8VGZ2 = biological target: T1, UniProt Q8VGZ2
# T1 sequence (whole entry): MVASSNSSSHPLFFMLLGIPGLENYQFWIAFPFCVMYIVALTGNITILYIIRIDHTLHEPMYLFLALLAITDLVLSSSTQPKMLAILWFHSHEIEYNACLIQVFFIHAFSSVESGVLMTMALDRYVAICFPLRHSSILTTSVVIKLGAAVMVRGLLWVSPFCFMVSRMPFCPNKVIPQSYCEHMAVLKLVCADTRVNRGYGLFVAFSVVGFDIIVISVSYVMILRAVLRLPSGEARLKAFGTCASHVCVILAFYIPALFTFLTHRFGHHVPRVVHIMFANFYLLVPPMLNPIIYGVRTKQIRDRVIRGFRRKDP
# Outline: (§1)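 Transient luciferase assays in mammalian cell lines were common, though methods varied by source. The values come from published papers and their supplementary material, with extra details from the original authors when needed. Responsive refers to a measured signal the original authors judged statistically different from baseline, and non-responsive (inactive) to the remainder.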
# UniProt Q8VGZ7 = biological target: T2, UniProt Q8VGZ7
# T2 sequence (whole entry): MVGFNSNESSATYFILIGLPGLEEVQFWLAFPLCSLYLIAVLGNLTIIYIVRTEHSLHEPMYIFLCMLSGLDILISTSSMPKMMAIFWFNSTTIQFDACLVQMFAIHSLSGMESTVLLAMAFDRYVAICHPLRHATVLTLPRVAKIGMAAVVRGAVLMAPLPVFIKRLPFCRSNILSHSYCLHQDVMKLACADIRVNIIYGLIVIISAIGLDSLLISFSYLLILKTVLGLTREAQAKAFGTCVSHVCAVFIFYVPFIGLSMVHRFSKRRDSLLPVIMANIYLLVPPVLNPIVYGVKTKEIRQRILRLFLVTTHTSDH
# Outline: as §1
# UniProt Q8VH16 = biological target: T3, UniProt Q8VH16
# T3 sequence (whole entry): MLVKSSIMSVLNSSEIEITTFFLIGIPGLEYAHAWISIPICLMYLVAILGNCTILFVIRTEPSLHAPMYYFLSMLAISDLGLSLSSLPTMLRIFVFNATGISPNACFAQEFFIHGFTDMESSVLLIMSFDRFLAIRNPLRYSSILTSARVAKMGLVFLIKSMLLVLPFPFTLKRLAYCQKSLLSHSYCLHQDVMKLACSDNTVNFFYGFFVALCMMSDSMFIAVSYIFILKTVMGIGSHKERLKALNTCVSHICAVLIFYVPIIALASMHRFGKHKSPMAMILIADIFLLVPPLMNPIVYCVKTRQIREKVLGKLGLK
# Outline: as §1
# UniProt Q8VH20 = biological target: T4, UniProt Q8VH20
# T4 sequence (whole entry): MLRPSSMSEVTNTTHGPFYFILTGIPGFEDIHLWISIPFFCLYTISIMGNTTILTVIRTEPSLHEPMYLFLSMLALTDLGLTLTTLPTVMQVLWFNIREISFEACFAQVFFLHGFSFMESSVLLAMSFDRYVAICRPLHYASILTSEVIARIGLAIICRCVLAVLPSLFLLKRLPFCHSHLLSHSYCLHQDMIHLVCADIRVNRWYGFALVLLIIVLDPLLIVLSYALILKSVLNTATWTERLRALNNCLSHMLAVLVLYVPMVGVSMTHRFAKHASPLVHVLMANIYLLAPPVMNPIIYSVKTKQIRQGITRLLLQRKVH
# Outline: as §1
# UniProt Q8VH21 = biological target: T5, UniProt Q8VH21
# T5 sequence (whole entry): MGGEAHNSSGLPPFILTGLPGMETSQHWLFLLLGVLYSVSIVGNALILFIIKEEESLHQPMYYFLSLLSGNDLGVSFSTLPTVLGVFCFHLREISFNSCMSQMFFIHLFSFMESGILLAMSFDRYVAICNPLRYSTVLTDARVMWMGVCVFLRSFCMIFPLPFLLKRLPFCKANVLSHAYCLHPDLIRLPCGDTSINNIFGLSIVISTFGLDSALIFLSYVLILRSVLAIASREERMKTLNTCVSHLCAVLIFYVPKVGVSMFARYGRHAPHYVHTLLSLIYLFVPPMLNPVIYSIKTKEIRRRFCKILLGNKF
# Outline: as §1
# UniProt Q924H8 = biological target: T6, UniProt Q924H8
# T6 sequence (whole entry): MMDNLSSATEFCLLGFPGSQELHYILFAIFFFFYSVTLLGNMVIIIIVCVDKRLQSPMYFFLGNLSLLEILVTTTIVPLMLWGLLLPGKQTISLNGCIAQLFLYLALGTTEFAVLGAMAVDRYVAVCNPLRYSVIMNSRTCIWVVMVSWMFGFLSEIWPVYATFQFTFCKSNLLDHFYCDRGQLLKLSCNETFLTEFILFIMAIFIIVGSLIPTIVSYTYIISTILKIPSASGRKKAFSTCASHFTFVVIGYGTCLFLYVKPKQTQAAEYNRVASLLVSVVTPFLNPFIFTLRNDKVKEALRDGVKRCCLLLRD
# Outline: as §1
# UniProt Q8VH18 = biological target: T7, UniProt Q8VH18
# T7 sequence (whole entry): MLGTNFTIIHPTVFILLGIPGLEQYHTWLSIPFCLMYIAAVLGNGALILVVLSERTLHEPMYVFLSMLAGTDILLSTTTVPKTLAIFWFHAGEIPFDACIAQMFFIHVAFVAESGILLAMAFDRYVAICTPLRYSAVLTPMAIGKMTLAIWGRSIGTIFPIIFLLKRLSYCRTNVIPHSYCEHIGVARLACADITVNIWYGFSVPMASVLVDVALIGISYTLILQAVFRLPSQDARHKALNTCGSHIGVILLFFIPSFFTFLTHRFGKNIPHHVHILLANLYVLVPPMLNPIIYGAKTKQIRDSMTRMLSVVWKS
# Outline: as §1
# UniProt Q99NH4 = biological target: T8, UniProt Q99NH4
# T8 sequence (whole entry): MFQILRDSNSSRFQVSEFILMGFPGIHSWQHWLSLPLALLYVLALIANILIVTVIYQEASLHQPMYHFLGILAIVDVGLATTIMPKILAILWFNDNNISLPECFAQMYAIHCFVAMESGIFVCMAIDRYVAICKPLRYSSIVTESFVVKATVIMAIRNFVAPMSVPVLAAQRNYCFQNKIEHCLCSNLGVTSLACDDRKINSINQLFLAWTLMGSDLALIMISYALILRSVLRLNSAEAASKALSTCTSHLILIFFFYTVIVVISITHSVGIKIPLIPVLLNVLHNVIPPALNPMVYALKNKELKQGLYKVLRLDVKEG
# Outline: as §1
# UniProt Q9WU94 = biological target: T9, UniProt Q9WU94
# T9 sequence (whole entry): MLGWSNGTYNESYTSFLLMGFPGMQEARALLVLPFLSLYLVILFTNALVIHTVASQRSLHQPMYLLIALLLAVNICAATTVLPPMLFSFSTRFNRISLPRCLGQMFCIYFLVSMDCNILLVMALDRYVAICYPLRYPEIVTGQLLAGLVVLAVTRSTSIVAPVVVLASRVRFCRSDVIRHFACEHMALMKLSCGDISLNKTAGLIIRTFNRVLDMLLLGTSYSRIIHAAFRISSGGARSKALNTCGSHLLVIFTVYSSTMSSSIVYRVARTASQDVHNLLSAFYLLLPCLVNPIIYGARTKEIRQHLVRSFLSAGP
# Outline: as §1
# UniProt Q8VGX8 = biological target: T10, UniProt Q8VGX8
# T10 sequence (whole entry): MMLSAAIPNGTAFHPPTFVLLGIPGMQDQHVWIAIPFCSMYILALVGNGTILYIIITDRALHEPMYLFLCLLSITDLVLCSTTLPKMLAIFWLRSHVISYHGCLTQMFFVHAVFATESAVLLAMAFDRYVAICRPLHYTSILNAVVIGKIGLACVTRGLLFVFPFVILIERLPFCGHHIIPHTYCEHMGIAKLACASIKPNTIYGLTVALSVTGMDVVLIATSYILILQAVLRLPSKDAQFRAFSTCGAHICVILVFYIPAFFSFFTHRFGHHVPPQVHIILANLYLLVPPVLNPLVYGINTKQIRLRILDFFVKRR
# Outline: as §1
# UniProt Q924X8 = biological target: T11, UniProt Q924X8
# T11 sequence (whole entry): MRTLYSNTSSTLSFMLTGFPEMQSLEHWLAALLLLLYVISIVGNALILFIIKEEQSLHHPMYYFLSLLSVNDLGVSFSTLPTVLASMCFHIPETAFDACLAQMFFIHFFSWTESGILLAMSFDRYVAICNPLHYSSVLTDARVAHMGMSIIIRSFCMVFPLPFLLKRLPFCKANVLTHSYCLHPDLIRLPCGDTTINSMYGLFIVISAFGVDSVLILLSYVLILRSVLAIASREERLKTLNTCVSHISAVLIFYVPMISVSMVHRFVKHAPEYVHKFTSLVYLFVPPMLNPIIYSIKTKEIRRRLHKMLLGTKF
# Outline: as §1
# UniProt Q9WVD7 = biological target: T12, UniProt Q9WVD7
# T12 sequence (whole entry): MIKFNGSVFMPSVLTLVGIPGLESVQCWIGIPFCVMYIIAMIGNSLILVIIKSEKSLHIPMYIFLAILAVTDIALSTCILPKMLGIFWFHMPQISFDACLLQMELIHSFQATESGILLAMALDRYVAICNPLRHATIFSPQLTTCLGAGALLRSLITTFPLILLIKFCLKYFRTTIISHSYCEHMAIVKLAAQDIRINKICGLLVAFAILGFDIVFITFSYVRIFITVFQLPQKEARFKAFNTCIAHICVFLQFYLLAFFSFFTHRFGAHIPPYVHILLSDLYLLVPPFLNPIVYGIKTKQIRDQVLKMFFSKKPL
# Outline: as §1
# UniProt Q8VGY6 = biological target: T13, UniProt Q8VGY6
# T13 sequence (whole entry): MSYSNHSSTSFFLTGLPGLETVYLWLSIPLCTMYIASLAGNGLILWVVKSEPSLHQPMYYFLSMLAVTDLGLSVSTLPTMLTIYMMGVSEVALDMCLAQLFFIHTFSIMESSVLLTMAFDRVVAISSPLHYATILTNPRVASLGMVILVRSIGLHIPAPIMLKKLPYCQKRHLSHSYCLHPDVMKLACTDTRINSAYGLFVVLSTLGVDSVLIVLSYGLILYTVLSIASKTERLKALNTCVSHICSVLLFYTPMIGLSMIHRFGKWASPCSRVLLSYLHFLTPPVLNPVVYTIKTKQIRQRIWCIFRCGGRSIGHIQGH
# Outline: as §1
# UniProt Q8VH10 = biological target: T14, UniProt Q8VH10
# T14 sequence (whole entry): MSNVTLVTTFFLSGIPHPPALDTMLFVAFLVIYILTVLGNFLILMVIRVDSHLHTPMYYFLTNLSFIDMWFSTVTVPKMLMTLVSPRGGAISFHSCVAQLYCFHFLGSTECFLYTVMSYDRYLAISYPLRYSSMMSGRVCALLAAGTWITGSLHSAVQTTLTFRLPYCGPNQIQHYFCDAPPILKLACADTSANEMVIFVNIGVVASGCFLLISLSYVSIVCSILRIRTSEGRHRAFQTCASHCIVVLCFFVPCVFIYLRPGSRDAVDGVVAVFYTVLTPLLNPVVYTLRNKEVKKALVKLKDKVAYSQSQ
# Outline: as §1
# UniProt Q9EPN9 = biological target: T15, UniProt Q9EPN9
# T15 sequence (whole entry): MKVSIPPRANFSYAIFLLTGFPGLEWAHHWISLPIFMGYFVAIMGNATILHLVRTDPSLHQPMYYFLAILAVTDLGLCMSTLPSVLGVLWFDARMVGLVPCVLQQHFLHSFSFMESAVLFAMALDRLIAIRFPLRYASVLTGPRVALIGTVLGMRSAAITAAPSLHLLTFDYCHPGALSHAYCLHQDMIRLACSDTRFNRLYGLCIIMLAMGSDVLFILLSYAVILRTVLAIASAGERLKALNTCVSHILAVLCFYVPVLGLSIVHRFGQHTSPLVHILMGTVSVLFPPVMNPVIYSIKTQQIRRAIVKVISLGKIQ
# Outline: as §1
# UniProt Q9R0K2 = biological target: UniProt Q9R0K2
# Chain of UniProt Q9R0K2 (Q9R0K2 as listed by the source): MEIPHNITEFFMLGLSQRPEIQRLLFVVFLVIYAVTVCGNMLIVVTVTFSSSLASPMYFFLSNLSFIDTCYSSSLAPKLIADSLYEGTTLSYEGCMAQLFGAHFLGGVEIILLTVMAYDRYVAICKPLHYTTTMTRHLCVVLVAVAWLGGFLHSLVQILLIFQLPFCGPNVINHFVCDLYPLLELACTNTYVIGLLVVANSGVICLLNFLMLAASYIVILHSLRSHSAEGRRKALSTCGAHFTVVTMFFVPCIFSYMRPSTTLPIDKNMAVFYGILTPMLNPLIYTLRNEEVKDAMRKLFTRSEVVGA
# Outline: as §1
# UniProt Q9WU86 = biological target: T16, UniProt Q9WU86
# T16 sequence (whole entry): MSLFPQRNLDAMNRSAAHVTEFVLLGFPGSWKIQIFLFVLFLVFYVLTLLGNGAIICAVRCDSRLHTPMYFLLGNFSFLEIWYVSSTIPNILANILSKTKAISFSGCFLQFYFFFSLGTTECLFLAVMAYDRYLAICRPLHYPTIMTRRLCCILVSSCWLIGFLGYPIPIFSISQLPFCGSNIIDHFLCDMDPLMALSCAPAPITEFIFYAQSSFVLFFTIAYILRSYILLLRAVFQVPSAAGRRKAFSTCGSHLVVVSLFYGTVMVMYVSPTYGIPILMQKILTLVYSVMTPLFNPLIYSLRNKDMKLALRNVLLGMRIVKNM
# Outline: as §1
# 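Also: active if original authors judged signal statistically different from baseline.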
SMILES,odorant receptor agonist call (UniProt Q8VGZ2),odorant receptor agonist call (UniProt Q8VGZ7),odorant receptor agonist call (UniProt Q8VH16),odorant receptor agonist call (UniProt Q8VH20),odorant receptor agonist call (UniProt Q8VH21),odorant receptor agonist call (UniProt Q924H8),odorant receptor agonist call (UniProt Q8VH18),odorant receptor agonist call (UniProt Q99NH4),odorant receptor agonist call (UniProt Q9WU94),odorant receptor agonist call (UniProt Q8VGX8),odorant receptor agonist call (UniProt Q924X8),odorant receptor agonist call (UniProt Q9WVD7),odorant receptor agonist call (UniProt Q8VGY6),odorant receptor agonist call (UniProt Q8VH10),odorant receptor agonist call (UniProt Q9EPN9),odorant receptor agonist call (UniProt Q9R0K2),odorant receptor agonist call (UniProt Q9WU86)
CCCCCCCCOC=O,inactive,inactive,inactive,inactive,inactive,inactive,–,–,–,–,–,–,–,–,–,–,–
CCCCC=O,inactive,inactive,inactive,inactive,inactive,inactive,inactive,inactive,inactive,–,–,–,–,–,–,–,–
CCCC(C)C(=O)OCC (centres undefined),inactive,inactive,inactive,inactive,inactive,inactive,–,–,–,–,–,–,–,–,–,–,–
CC=Cc1ccc(OC)cc1,inactive,inactive,inactive,inactive,inactive,inactive,–,–,–,–,–,–,–,–,–,–,–
O=C(O)CCCCCBr,inactive,inactive,inactive,active,inactive,inactive,inactive,inactive,inactive,active,active,active,–,–,–,–,–
O=C(c1ccccc1)c1ccccc1,inactive,inactive,inactive,inactive,inactive,inactive,–,–,–,inactive,–,–,inactive,inactive,inactive,inactive,inactive
C=CC(=C)CCC=C(C)CCC=C(C)C,inactive,inactive,inactive,inactive,inactive,inactive,–,–,–,–,–,–,–,–,–,–,–
O=C([O-])CCCCCCCC(=O)[O-].[H+].[H+],inactive,inactive,inactive,inactive,inactive,inactive,inactive,inactive,active,inactive,active,inactive,–,–,–,–,–
